Consider 12 molecules from publication PMC4646424 (Journal of medicinal chemistry, 2015).

Where two headings read alike, the source gives them in different places.

Series [1] in a line: Particle formation by dynamic light scattering. Format: physicochemical. The settings on record: for DLS detected (concentration at which particles were detected) / DLS particle radius: dynamic light scattering; for DLS particle radius: at the concentration detected. A digest of the protocol: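 Particle formation was measured by dynamic light scattering following an earlier published method, with each test compound in buffer both without and with 0.01% Triton X-100. Read-outs were scattering intensity and average particle radius. For selected compounds, critical aggregation concentration was found by tracking scattering intensity as concentration rose, using three independent experiments. Forming aggregator-type particles was a required criterion.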

Another series has as its target AmpC β-lactamase (Escherichia coli, UniProt P00811). In words: AmpC β-lactamase inhibition with and without Triton X-100. Format: biochemical. The settings on record: for IC50: 1% DMSO. A digest of the protocol: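 AmpC β-lactamase activity was measured following an earlier published method, with final DMSO at 1% in all samples. Concentration-response curves were run with and without 0.01% Triton X-100. Where detergent fully reversed inhibition, only the highest inhibitor concentration was tested. Values are means of duplicate samples from two independent experiments. Detergent-sensitive inhibition with IC50 better than 100 µM was one criterion for classing a compound as an aggregator.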

The conditions of series [2]: cited from earlier work; for Known aggregator status: previously reported.
Series [3] has as its target monoamine oxygenase B (MAOB). The settings on record: read-out: Inhibition of MAOB; cited from earlier work.
The target in series [4] is cholesterol ester transferase protein (CETP). Conditions: read-out: Inhibition of CETP; cited from earlier work.
[5] abbreviates: read-out: AmpC IC50 no Triton, no Triton X-100.
Setting [6] is: read-out: AmpC IC50 plus Triton, plus 0.01% Triton X-100.

Sequence of AmpC β-lactamase (P00811 20-377): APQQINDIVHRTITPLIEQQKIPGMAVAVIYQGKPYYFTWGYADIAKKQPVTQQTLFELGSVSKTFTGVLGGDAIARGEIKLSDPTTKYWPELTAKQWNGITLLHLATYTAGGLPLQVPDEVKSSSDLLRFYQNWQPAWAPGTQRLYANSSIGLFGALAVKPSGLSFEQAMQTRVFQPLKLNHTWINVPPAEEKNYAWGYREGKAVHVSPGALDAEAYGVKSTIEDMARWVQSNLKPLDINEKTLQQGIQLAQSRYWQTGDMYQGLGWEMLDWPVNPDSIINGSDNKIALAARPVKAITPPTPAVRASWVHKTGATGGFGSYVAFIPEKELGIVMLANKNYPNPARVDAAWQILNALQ

Turning to `Nc1sc2c(c1C(=O)c1ccc(Cl)cc1)CCCC2` [CHEMBL57997], in series [1], the “DLS detected (concentration at which particles were detected)” value (shortened to “DLS detected”) came out at 21 µM and the DLS particle radius was 270 nm. At AmpC β-lactamase (setting [5]), the IC50 worked out at 12.7 µM. The IC50 on AmpC β-lactamase (setting [6]) is over 100 µM.
As for `CC(=O)c1c(O)c(C)c(O)c(Cc2c(O)c3c(c(C(=O)/C=C/c4ccccc4)c2O)OC(C)(C)C=C3)c1O` [Rottlerin], in series [2], the Known aggregator status entry is listed as “known aggregator at micromolar concentrations”.
Regarding `CN(CCC#N)C(=O)c1cc2c(s1)-c1ccccc1SC2` [CHEMBL1565380], the “DLS detected” value in series [1] stood at 100 µM. This molecule also yielded a DLS particle radius in series [1] of 71 nm. Further, the IC50 was 184 µM on AmpC β-lactamase (setting [5]) and over 400 µM on AmpC β-lactamase (setting [6]).
As for `COc1ccc2c(=O)cc(-c3ccc(C)cc3)oc2c1` [CHEMBL17052], the “Colloid formation by DLS” value in series [1] (up to concentrations of at least 200 µM (Table 2)) was “does not form colloids”. Further, the IC50 in series [3] is 11.3 µM.
In the case of `C[C@]12CC[C@@H]3c4ccc(O)cc4C[C@@H](CCCCCCCCC[S+]([O-])CCCC(F)(F)C(F)(F)F)[C@H]3[C@@H]1CC[C@@H]2O` (stereo partly shown) [fulvestrant], the Known aggregator status result in series [2] is given as “strong aggregators”.
Regarding `COc1ccc(OC(C)C(=O)N(C)Cc2nc(-c3ccc(OC)cc3)no2)cc1` (stereo not shown) [CHEMBL1508601], the “DLS detected” value in series [1] came to 100 µM. Further, in series [1], the DLS particle radius is given as 62 nm. In addition, the values for the IC50 on AmpC β-lactamase (setting [5]) and at AmpC β-lactamase (setting [6]) were 235 µM and over 400 µM, respectively.
As for `Cc1ccccc1OCC(=O)Nc1ccc(-c2nc3cc(Cl)ccc3o2)cc1` [CHEMBL261275], the IC50 was 21 µM in series [4], 7 µM on AmpC β-lactamase (setting [5]) and over 100 µM on AmpC β-lactamase (setting [6]). Besides, the “DLS detected” value in series [1] is on record as 4 µM. Moreover, in series [1], the DLS particle radius is recorded as 2312 nm. Moreover, the “Effect of 0.01% Triton X-100 on β-lactamase inhibition” value on AmpC β-lactamase (addition of 0.01% Triton X-100) is on record as “fully abrogated”.
Turning to `CCOC(=O)c1c(-c2ccc(C)o2)csc1NC(=O)CSc1ncn[nH]1` [CHEMBL1347854], in series [1], the “DLS detected” value is on record as 10 µM and the DLS particle radius came out at 115 nm. In addition, the IC50 on AmpC β-lactamase (setting [5]) was 29 µM. Further, the IC50 at AmpC β-lactamase (setting [6]) was over 100 µM.
With `Cc1ccc(-c2noc(CN(C(=O)C(c3ccccc3)c3ccccc3)C(C)C)n2)cc1` [CHEMBL1304694], in series [1], the “DLS detected” value is reported as 20 µM and the DLS particle radius was determined as 456 nm. The IC50 on AmpC β-lactamase (setting [5]) was 8 µM. On AmpC β-lactamase (setting [6]), the IC50 is over 100 µM.
Regarding `CNC(=O)c1cc(Oc2ccc(NC(=O)Nc3ccc(Cl)c(C(F)(F)F)c3)cc2)ccn1` [sorafenib], the “CAC (critical aggregation concentration)” value in series [2] (in biochemical buffer and in cell culture) is reported as 3.5 µM. In addition, in series [2], the Known aggregator status entry is reported as “strong aggregators”.
As to `C=CCOC(=O)c1[nH]c2c(c1C)C(=O)CC(c1ccco1)C2` (stereo not shown) [CHEMBL1359872], in series [1], the “DLS detected” value is 10 µM and the DLS particle radius was 405 nm. Moreover, the IC50 at AmpC β-lactamase (setting [5]) came out at 10 µM. The IC50 at AmpC β-lactamase (setting [6]) is over 100 µM.
In the case of `Cc1cc(NS(=O)(=O)c2ccc(NC(=O)COc3c(C)cc(Br)cc3C)cc2)no1` [CHEMBL1333273], in series [1], the “DLS detected” value is 100 µM. The same molecule gave a DLS particle radius in series [1] of 49 nm. For the same molecule, the figures for the IC50 at AmpC β-lactamase (setting [5]) and on AmpC β-lactamase (setting [6]) were 146 µM and over 400 µM, respectively.
